The target in data set [1] is Outer membrane protein MIP (Legionella pneumophila, UniProt Q70YI1).
The nature of data set [2]: Stability of the compound in methanol/HEPES buffer at pH 7.8 at 40 degC for 24 hrs by HPLC analysis. Type of data set: physicochemical. The note with it: read-out: Stability. In outline:
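Compound dilutions incubated for 24 h in methanol with 10 mM HEPES buffer (pH 7.8) at 25 °C and 40 °C. HPLC analysis was done at 0 and 24 h to give the percentage of intact compound remaining.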

A short description of data set [3]: Metabolic stability in mouse J774.1 cells at 37 degC after 1 hr by HPLC analysis. It is filed as ADME, cell-based. The following applies: read-out: Stability. In outline:
(§1)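 Compound incubated with J774.1 murine macrophages in RPMI medium at 37 °C, sampled at 0, 1 and 24 h, and the remaining compound quantified by HPLC.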

A short description of data set [4]: Metabolic stability in mouse J774.1 cells at 37 degC after 24 hrs by HPLC analysis. The following applies: read-out: Stability. It is filed as ADME, cell-based. In outline: as §1
A short description of another data set: in vitro. The note with it: mouse, J774.1 cells.
Data set [5] is described as follows: Stability in human plasma after 1 hr by HPLC analysis. Type of data set: ADME, cell-free. In outline:
(§2)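 Compound incubated in human plasma and sampled at 1, 4 and 24 h. The decrease in compound concentration was followed by HPLC.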

A short description of data set [6]: Stability in human plasma after 4 hrs by HPLC analysis. It is filed as ADME, cell-free. In short, it runs like this: as §2
Data set [7] can be described thus: Stability in human plasma after 24 hrs by HPLC analysis. Type of data set: ADME, cell-free. In short, it runs like this: as §2

pIC50: −log10 of the molar value. Where only a bound is given, the exact number is not on record here.

Outer membrane protein MIP, sequence (Q70YI1 21-233 limits assumed): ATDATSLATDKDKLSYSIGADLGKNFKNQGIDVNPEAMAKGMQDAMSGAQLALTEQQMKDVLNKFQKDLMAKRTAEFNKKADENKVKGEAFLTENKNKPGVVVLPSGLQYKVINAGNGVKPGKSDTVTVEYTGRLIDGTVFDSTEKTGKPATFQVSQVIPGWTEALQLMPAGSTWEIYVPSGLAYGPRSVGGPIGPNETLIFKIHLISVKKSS

A word on the pIC50: it is the IC50 on a negative log10 scale, so that one unit is a factor of ten. The term IC50 denotes the point on the concentration scale where inhibition reaches its midpoint. A high value points to weaker potency in that assay. The compound `COCCOc1cc(OCCOC)cc(C(=O)OCCOC(=O)[C@@H]2CCCCN2S(=O)(=O)Cc2ccccc2)c1` gave a pIC50 in data set [1] of 5.07. The values for the remaining at 24 h in data set [2] and in data set [4] were 85% and 59%, respectively. Moreover, the remaining at 1 h in data set [3] turned out to be 98%. In addition, the IC50 at 24 h in “in vitro” is > 80 µM.

As to `CC(C)NC(=O)[C@@H]1CCCCN1S(=O)(=O)Cc1ccccc1`, the pIC50 in data set [1] was < 4.00. In addition, in data set [2], the remaining at 24 h was > 95%. For the same compound, the IC50 at 24 h in “in vitro” was > 100 µM.

`O=C(C(=O)N1CCCC[C@H]1C(=O)OCCCc1cccnc1)c1ccccc1` gave a negative-log IC50 (pIC50) in data set [1] of 3.85. In the data set “in vitro”, this compound yielded an IC50 at 24 h of 88.1 µM.

For `COc1cc(CCCOC(=O)[C@@H]2CCCCN2S(=O)(=O)Cc2ccccc2)cc(OC)c1OC`, the remaining at 24 h in data set [2] stood at 99%.

`COCCOc1cc(OCCOC)cc(C(=O)NCCOC(=O)[C@@H]2CCCCN2S(=O)(=O)Cc2ccccc2)c1` had a pIC50 in data set [1] of 5.25. For the same compound, the remaining at 24 h in data set [2] is > 95%. In “in vitro”, the IC50 at 24 h is > 100 µM.

`O=C(NCCOC(=O)[C@@H]1CCCCN1S(=O)(=O)Cc1ccccc1)c1cccnc1` showed a pIC50 in data set [1] of 4.94. In addition, in data set [3], the remaining at 1 h came out at 82%. The remaining at 24 h in data set [4] was found to be 81%. For the same compound, the Stability stood at 5% in data set [5], 20% in data set [6] and 50% in data set [7]. Also, the IC50 at 24 h in the data set “in vitro” is > 100 µM.

Turning to `O=C(OCCCc1cccnc1)[C@@H]1CCCCN1S(=O)(=O)Cc1ccccc1`, the pIC50 in data set [1] was 5.24. In data set [2], the remaining at 24 h came to 99%. In addition, in the data set “in vitro”, the IC50 at 24 h was > 100 µM.

In turn, `O=C(OCCCc1cccnc1)[C@@H]1CCCCN1S(=O)(=O)Cc1ccc(Cl)cc1` gave a pIC50 in data set [1] of 5.62. In the data set “in vitro”, this compound registered an IC50 at 24 h of 33.6 µM.

Take `Nc1ccc(CS(=O)(=O)N2CCCCC2C(=O)OCCCc2cccnc2)cc1` (racemic): in data set [1], the pIC50 was 4.67. The IC50 at 24 h in the data set “in vitro” is > 100 µM.

`COc1cc(C(=O)NCCOC(=O)[C@@H]2CCCCN2S(=O)(=O)Cc2ccccc2)ccc1O` showed a pIC50 in data set [1] of 5.49. Further, in the data set “in vitro”, the IC50 at 24 h is > 100 µM.

Turning to `O=C(OCCCc1cccnc1)C1CCCCN1S(=O)(=O)Cc1ccc([N+](=O)[O-])cc1` (racemic), the pIC50 in data set [1] was 5.41. Also, the IC50 at 24 h in the data set “in vitro” was 56.7 µM.

In data set [1], `O=C(OCCOc1cccnc1)[C@@H]1CCCCN1S(=O)(=O)Cc1ccccc1` had a pIC50 of 5.11. Moreover, the results for the remaining at 24 h in data set [2] and in data set [4] were > 95% and 77%, respectively. For the same compound, in data set [3], the remaining at 1 h was found to be 88%. Further, the IC50 at 24 h in “in vitro” is > 100 µM.

For `CC(C)OC(=O)C1CCCCN1S(=O)(=O)Cc1ccccc1` (racemic), the pIC50 in data set [1] is 4.10. Further, in data set [2], the remaining at 24 h was > 95%. In addition, in the data set “in vitro”, the IC50 at 24 h was > 100 µM.

With `O=C(OCCCc1cccnc1)C1CCCCN1C(=O)COc1ccc(Cl)cc1` (racemic), the pIC50 in data set [1] is 4.05. The same compound came in with an IC50 at 24 h in the data set “in vitro” of 50.9 µM.

Take `O=C(OCCCc1cccnc1)C1CCCCN1S(=O)(=O)Cc1cccc([N+](=O)[O-])c1` (racemic): in data set [1], the pIC50 was 5.06. This compound also registered an IC50 at 24 h in the data set “in vitro” of 46.7 µM.

In the case of `C[C@H](CNC(=O)c1cccnc1)OC(=O)[C@@H]1CCCCN1S(=O)(=O)Cc1ccccc1` (single isomer, unassigned), in data set [1], the pIC50 was 4.94. The IC50 at 24 h in “in vitro” is > 100 µM.

`C[C@@H](CNC(=O)c1cccnc1)OC(=O)[C@@H]1CCCCN1S(=O)(=O)Cc1ccccc1` gave a pIC50 in data set [1] of 5.46. The remaining at 24 h was > 95% in data set [2] and 97% in data set [4]. For the same compound, in data set [3], the remaining at 1 h is 95%. For the same compound, the IC50 at 24 h in the data set “in vitro” is > 100 µM.

In the case of `O=C(OCCO)C1CCCCN1S(=O)(=O)Cc1ccccc1` (racemic), the pIC50 in data set [1] is 4.03. Moreover, the remaining at 24 h is > 95% in data set [2] and 86% in data set [4]. For the same compound, in data set [3], the remaining at 1 h was found to be 95%. The IC50 at 24 h in “in vitro” was > 100 µM.

In data set [1], `O=C(OCCCc1cccnc1)[C@@H]1CCCCN1S(=O)(=O)Cc1cccc([N+](=O)[O-])c1` had a pIC50 of 5.10. Moreover, the IC50 at 24 h in “in vitro” was 48.2 µM.

In the case of `O=C(OCCCc1cccnc1)[C@@H]1CCCCN1S(=O)(=O)Cc1ccc(F)cc1`, in data set [1], the pIC50 is 5.24. Besides, the remaining at 24 h in data set [2] was > 95%. Besides, in the data set “in vitro”, the IC50 at 24 h is > 100 µM.

In data set [1], `O=C(OCCCc1cccnc1)[C@@H]1CCCCN1S(=O)(=O)Cc1cccc(Cl)c1` showed a pIC50 of 5.12. The IC50 at 24 h in “in vitro” came to 43.3 µM.

The compound `CC(C)Nc1cccc(CS(=O)(=O)N2CCCCC2C(=O)OCCCc2cccnc2)c1` (racemic) showed a pIC50 in data set [1] of 4.38. For the same compound, in “in vitro”, the IC50 at 24 h is 57.4 µM.

`Nc1cccc(CS(=O)(=O)N2CCCCC2C(=O)OCCCc2cccnc2)c1` (racemic): the pIC50 in data set [1] is < 4.00. Further, in “in vitro”, inhibition was half-maximal at 62.3 µM (IC50 at 24 h).

For `COc1cc(C(=O)NC[C@H](C)OC(=O)[C@@H]2CCCCN2S(=O)(=O)Cc2ccccc2)cc(OC)c1OC`, the negative logarithm of the IC50 (pIC50) in data set [1] was 5.66. For the same compound, in “in vitro”, the IC50 at 24 h was > 100 µM.

With `O=C(OCCCc1cccnc1)C1CCCCN1S(=O)(=O)Cc1ccccc1` (racemic), the pIC50 in data set [1] was 4.97. For the same compound, the IC50 at 24 h in the data set “in vitro” is > 100 µM.

For `O=C(OCCOC(=O)[C@@H]1CCCCN1S(=O)(=O)Cc1ccccc1)c1cccnc1`, the pIC50 in data set [1] is 5.59. The figures for the remaining at 24 h in data set [2] and in data set [4] were 40% and 50%, respectively. Besides, the remaining at 1 h in data set [3] stood at 82%. The IC50 at 24 h in “in vitro” is > 100 µM.

Regarding `CC(C)Nc1ccc(CS(=O)(=O)N2CCCCC2C(=O)OCCCc2cccnc2)cc1` (racemic), the pIC50 in data set [1] was 4.35. This compound showed an IC50 at 24 h in the data set “in vitro” of 44.3 µM.

Source of the values: ChEMBL document CHEMBL3864131, “Development, synthesis and structure-activity-relationships of inhibitors of the macrophage infectivity potentiator (Mip) proteins of Legionella pneumophila and Burkholderia pseudomallei” (Bioorg Med Chem, 2016).
